M4 PAM: CHRM4 positive allosteric modulation; P08173; CHO-K1 hM4/Gqi5, Fluo-8 calcium fluorescence, ACh EC20; 0% = ACh EC20, 100% = maximal ACh; activation, % at 3 µM; 360,000 compounds, 0.4% hits;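 active means activation above its plate's cutoff, the mean activation of sample wells plus 3 SD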
M4 ag: CHRM4 agonism in calcium assay; AID 624127; activation, % at 3 µM; CHO-K1 hM4/Gqi5, Fluo-8 calcium fluorescence; vehicle 0%, full acetylcholine response 100%; P08173; 360,000 compounds, 0.14% hits;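 active means activation above the run mean over all test wells plus 3 SD, cut at about 32% in these data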;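 further: peak over basal fluorescence ratio per well then scaled between controls; 0% = DMSO wells and 100% = acetylcholine at EC100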
CHRM4 antagonist: blocks acetylcholine activation of human M4 receptor | 360,000 compounds, 0.73% hits | inhibition, % at 3 µM | P08173 | CHO-hM4 cells, ACh EC80, Fluo-8 calcium fluorescence;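 active means inhibition above its plate's cutoff, the mean inhibition of sample wells plus 3 SD, cut at about 27% in these data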;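 further: 0% = acetylcholine EC80 with DMSO and 100% = DMSO without agonist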
CHRM5 agonist: agonists of human muscarinic M5 receptor (CHRM5); P08912; CHO-K1 hM5 cells, Fluo-8 calcium fluorescence; 0% DMSO wells, 100% maximal acetylcholine response; activation, % at 3 µM; 360,000 compounds, 0.19% hits; AID 624037;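 active means activation above the run's mean over test compounds plus 3 SD, cut at about 23% in these data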;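 further: signal is peak over basal fluorescence ratio across the kinetic read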
Target sequence (P08912 whole entry, looked up): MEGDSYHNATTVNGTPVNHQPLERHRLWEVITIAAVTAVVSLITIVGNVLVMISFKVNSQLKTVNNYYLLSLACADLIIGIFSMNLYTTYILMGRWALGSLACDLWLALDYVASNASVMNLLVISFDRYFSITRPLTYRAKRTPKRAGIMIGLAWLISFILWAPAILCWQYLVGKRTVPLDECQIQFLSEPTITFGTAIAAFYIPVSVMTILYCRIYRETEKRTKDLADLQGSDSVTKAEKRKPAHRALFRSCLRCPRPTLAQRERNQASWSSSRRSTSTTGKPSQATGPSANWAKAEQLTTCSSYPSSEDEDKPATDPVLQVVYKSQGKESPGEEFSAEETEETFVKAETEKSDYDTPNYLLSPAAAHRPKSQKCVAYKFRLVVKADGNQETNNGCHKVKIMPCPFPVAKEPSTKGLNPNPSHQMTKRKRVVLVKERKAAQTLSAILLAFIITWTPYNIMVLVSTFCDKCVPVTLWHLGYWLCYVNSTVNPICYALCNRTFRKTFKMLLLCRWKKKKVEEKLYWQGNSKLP
M5 antag: CHRM5 antagonism in calcium assay. 360,000 compounds, 0.59% hits. CHO-hM5 cells, Fluo-8 calcium fluorescence, ACh EC80. P08912. inhibition, % at 3 µM;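 active means inhibition above a per-plate cutoff, the mean of that plate's test compounds plus 3 SD, cut at about 27% in these data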;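 further: 0% = acetylcholine EC80 with DMSO and 100% = DMSO without agonist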
CHRM5 PAM: potentiates acetylcholine response at human M5 receptor; AID 624038; activation, % at 3 µM; P08912; 360,000 compounds, 0.3% hits; CHO-K1 hM5, Fluo-8 calcium, ACh EC20 PAM; 0% = ACh EC20, 100% = ACh EC100;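 active means activation above the run cutoff, the mean activation of all test compounds plus 3 SD, cut at about 18% in these data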
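System: CHO-K1 hM5 cells. Reagent: acetylcholine, EC20 level. Compound dosing: single dose, 3 µM nominal final test concentration. Timing: Post-acetylcholine fluorescence recording 140 s. Detection: Fluo-8 calcium fluorescence. Read-out: % activation, ACh-normalized. Benchmarks: ACh EC20 and EC100 wells. Repeats: singlicate, one well per test compound.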
* marks the source's active call; other numbers are inactive results. An excerpt weighted towards active compounds, which were near 1.8% of everything screened.

SMILES	M4 PAM	M4 ag	CHRM4 antagonist	CHRM5 agonist	M5 antag	CHRM5 PAM
COc1ccc(NC(=O)C(=O)NCCCO)cc1Cl	5	5	-5	1	4	-4
Cc1ccsc1C(=O)OCC(=O)NC1CCCCC1	5	0	-7	-1	-2	2
CCOc1ccc(NC(=O)CN(c2ccc(OC)cc2)S(=O)(=O)c2cccs2)cc1	5	0	2	-1	4	-2
COc1cc(NC(=O)COc2ccc([N+](=O)[O-])cc2)ccc1NC(=O)c1ccco1	4	0	-8	1	4	1
O=C(CCNc1cccc(F)c1)c1cccc([N+](=O)[O-])c1	-8	1	-14	-10	8	-9
CC(C)CN1CCN(C(=O)CCc2nnc(Cc3c[nH]c4ccccc34)o2)[C@@H](C)C1=O	3	1	3	-3	-13	5
CCCCc1nc2n[nH]c(N)c2c2c1CCCC2	9	0	-2	-4	9	22*
CN(Cc1ccccc1F)C(=O)CN1c2cccc3cccc(c23)S1(=O)=O	-2	14	-3	3	17	-12
CCc1ccccc1-n1c(SCC(=O)NC)nnc1-c1ccco1	8	1	-3	9	-16	18*
CCOc1ccc(/C=N/NC(=O)CC(=O)NCc2ccccc2)cc1	7	0	-5	4	-2	28*
CN(C)CCC[C@]1(c2ccc(F)cc2)OCc2cc(C#N)ccc21	-5	2	3	0	8	-3
O=C(NC1CCC(O)CC1)c1cccnc1Sc1ccccc1Cl (centres undefined)	1	1	4	-4	10	-2
CC(C)(CNC(=O)CO/N=C1/C=C2CCC3C(C(O)C[C@@]4(C)C3CC[C@]4(O)C(=O)CO)[C@@]2(C)CC1)C(O)C(=O)O (some centres undefined)	6	2	-15	-4	0	-6
CC(NC(=O)c1ccc(Cl)cc1Cl)C(c1ccccc1)N1CCOCC1 (centres undefined)	2	0	-1	-3	7	-3
CC(C)=CC(=O)O[C@@H]1Cc2c(ccc3ccc(=O)oc23)OC1(C)C	15	-2	-13	-7	-1	25*
COC(=O)C1=CN(Cc2cccs2)C=C(C(=O)OC)C1c1ccc(OC)cc1OC	1	-1	-3	-4	27*	-15
Cc1cc(C(=O)N2CCCC2(C)C(=O)NCC(C)C)nn1C(C)(C)C (centres undefined)	0	0	-7	1	1	-1
CN(C(=O)COC(=O)CNC(=O)c1ccccc1F)C1CCCCC1	23*	0	-6	-1	11	-6
Cc1ncc(CN2CCCC(C(=O)Nc3ccc(-c4cccc(F)c4)cc3)C2)n1C (centres undefined)	-16	7	33*	-7	7	-15
COc1cccc(NC(=O)NNC(=O)CCc2ccc(O)c(O)c2)c1	-1	1	3	-2	2	0
CCCc1nc2ccc(C)cn2c1Cc1cccc(F)c1	2	3	-8	-8	1	-7
O=C1/C(=C/c2cccs2)SC(=S)N1c1cccc(O)c1	-23	5	11	-1	9	-9
Nc1c(-c2ccccc2)c(CSc2nc3ccccc3[nH]2)nn1-c1ccc(C(=O)O)cc1	24*	1	-8	-2	-2	6
COc1ccccc1-c1ccc(/C=C2\C=CC(=O)O2)o1	-15	24	8	70*	27*	-24
O=C(Nc1ccccc1N1CCCC1)c1ccc([N+](=O)[O-])cc1Cl	25*	1	-16	-4	-15	9
SMILES	M4 PAM	M4 ag	CHRM4 antagonist	CHRM5 agonist	M5 antag	CHRM5 PAM
CCCOc1ccc(C(=O)NCCCn2ccnc2)cc1	-3	1	13	-3	-3	1
NS(=O)(=O)c1ccc(CNC(=O)c2cc(-c3cccnc3)nc3ccc(Br)cc23)cc1	15	2	1	3	8	12
N#CCCN(C(=O)COC(=O)CCc1nc2ccccc2c(=O)[nH]1)c1ccc(F)cc1	2	1	6	-3	11	2
CCOC(=O)Nc1nnc(Cc2ccc(Cl)c(Cl)c2)s1	22*	2	-9	1	9	1
CON=C1C=C(C)C(=O)C(C)=C1C	3	1	-1	5	7	2
Cc1ccccc1OCC(=O)Nc1ccc(S(=O)(=O)Nc2onc(C)c2C)cc1	0	0	-21	2	-14	22*
CC1CN(S(=O)(=O)c2cccc3nsnc23)CC(C)O1 (centres undefined)	-9	0	27*	-2	2	5
Oc1ccc(Br)cc1/C=N/n1c(C2CCCCC2)n[nH]c1=S	-9	0	5	-1	8	-2
O=C(Nc1ccccc1N1CCOCC1)c1ccccc1NS(=O)(=O)c1ccc(F)c(F)c1	-3	13	1	14	23	36*
O=C(O)/C=C/C(=O)NCc1ccccn1	7	1	-11	1	1	21*
NS(=O)(=O)c1ccc(CCNC(=O)CCCCCn2c(=S)[nH]c3ccc(Br)cc3c2=O)cc1	-14	17	21	2	27*	-25
Cc1ccc(C)c(NS(=O)(=O)c2c(C)nn(C)c2C)c1	4	2	-8	-2	-9	2
CN(C)CCNc1nc(-c2ccccc2F)c2sccc2n1	-11	2	21	-9	40*	-34
CC(C)Cc1ccc(C(C)C(=O)Nc2ccccc2O)cc1 (centres undefined)	-32	43*	38*	41*	50*	-25
CC1(C)C(=O)OC(c2ccccc2)C(C)(C)C1=O (centres undefined)	-20	13	5	-1	32*	-16
O=Cc1c(Nc2cccc(C(F)(F)F)c2)nc2ccccn2c1=O	16*	1	-19	-2	17	-7
CCOC(=O)N1CCN(CCC(=O)Nc2ccc(Br)c(C)c2)CC1	-15	8	1	2	1	-6
Cc1c(Cl)c([N+](=O)[O-])nn1CCCC(=O)Nc1c(C)n(C)n(-c2ccccc2)c1=O	-42	1	27*	-19	17	-31
Cc1cccc(C)c1NC(=O)CS(=O)CC(=O)NCC1OCCc2ccccc21 (centres undefined)	8	1	-6	2	4	23*
